Measurements taken from ChEMBL document CHEMBL4152184, “NB 06: From a simple lysosomotropic aSMase inhibitor to tools for elucidating the role of lysosomes in signaling apoptosis and LPS-induced inflammation” (Eur J Med Chem, 2018).
The source made the active and inactive calls. The rule behind the calls is not given here.

Experiments:
PBMC [1] = experiment: Inhibition of mmLDL-stimulated apoptosis in human PBMC assessed as apoptotic cells at 2 uM preincubated for 30 mins followed by mmLDL stimulation measured after 4 hrs by YO-PRO-1/Hoechst 33342 staining based assay (reference value: 100%); assay type: functional; set-up: scale not given: the % may be the effect or the level left
Outline: (§1)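 PBMC pre-incubated 30 min with 2 μM compound, then stimulated with mmLDL (27 μg/mL; line 5) or TNFalpha (3 ng/mL; line 1) for 4 h. Apoptotic cells stained with YO-PRO-1 and all cells with Hoechst 33342. Each plate had control, stimulus, compound alone and compound plus stimulus; n = 3. Values are on a 0% (untreated control, corrected for spontaneous apoptosis) to 100% (stimulus alone) scale; means ± SE.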

PBMC [2] = experiment: Inhibition of TNFalpha-stimulated apoptosis in human PBMC assessed as apoptotic cells at 2 uM preincubated for 30 mins followed by TNFalpha stimulation measured after 4 hrs by YO-PRO-1/Hoechst 33342 staining based assay relative to control; assay type: functional; set-up: scale not given: the % may be the effect or the level left; outline: as §1
[3] = target: T1, Sphingomyelin phosphodiesterase (Homo sapiens, UniProt P17405); experiment: Inhibition of mmLDL-stimulated acid sphingomyelinase in human PBMC lysates using BODIPY FL C5-sphingomyelin as substrate preincubated for 30 mins followed by mmLDL stimulation measured after 2 hrs by HPLC method
T1 sequence (P17405 whole entry): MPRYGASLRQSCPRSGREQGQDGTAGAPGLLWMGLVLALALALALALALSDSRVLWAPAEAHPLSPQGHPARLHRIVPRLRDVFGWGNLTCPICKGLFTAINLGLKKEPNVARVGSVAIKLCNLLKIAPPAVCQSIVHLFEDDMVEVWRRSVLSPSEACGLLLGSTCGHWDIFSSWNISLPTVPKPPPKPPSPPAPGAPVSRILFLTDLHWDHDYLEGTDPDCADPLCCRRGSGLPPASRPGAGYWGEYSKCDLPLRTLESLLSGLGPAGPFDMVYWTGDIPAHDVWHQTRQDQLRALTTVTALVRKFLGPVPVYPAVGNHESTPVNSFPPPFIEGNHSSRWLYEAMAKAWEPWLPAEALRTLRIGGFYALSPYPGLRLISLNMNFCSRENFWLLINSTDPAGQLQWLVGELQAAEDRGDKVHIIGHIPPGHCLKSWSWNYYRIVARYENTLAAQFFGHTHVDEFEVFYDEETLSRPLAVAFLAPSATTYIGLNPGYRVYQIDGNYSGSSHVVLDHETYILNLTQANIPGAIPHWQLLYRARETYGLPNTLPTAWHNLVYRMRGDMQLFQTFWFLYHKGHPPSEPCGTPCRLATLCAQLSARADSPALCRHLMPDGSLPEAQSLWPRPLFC

[4] = target: T2, Sphingomyelin phosphodiesterase (Homo sapiens) (UniProt P17405); experiment: Inhibition of mmLDL-stimulated acid sphingomyelinase in human PBMC lysates assessed as enzyme residual activity at 25 uM using BODIPY FL C5-sphingomyelin as substrate preincubated for 30 mins followed by mmLDL stimulation measured after 2 hrs by HPLC method
T2 sequence (whole entry): T1 sequence (P17405 whole entry)

[5] = target: T2, Sphingomyelin phosphodiesterase (Homo sapiens); experiment: Inhibition of mmLDL-stimulated acid sphingomyelinase in human PBMC lysates at 0.5 to 50 uM preincubated for 30 mins followed by mmLDL stimulation measured after 4 hrs by YO-PRO-1/Hoechst 33342 staining based assay

SMILES | Activity (PBMC [1]) [%] | Activity (PBMC [2]) [%] | IC50 [3] [µM] | Activity [4] [%] | inhibition [5]
CN(C)CCCN1c2ccccc2CCc2ccccc21 [IMIPRAMINE] | 15 | 16 | 5 |  | 
COc1ccc(CCN(C)CCCN2c3ccccc3Sc3ccccc32)cc1 | 100 |  | 9 |  | 
COc1ccc(CCNCCCNC2c3ccccc3CCc3ccccc32)cc1 |  |  | 17 |  | 
COc1ccc(CCN(C)CCCn2ccc3ccccc32)cc1 | 84 |  | 21 |  | 
COc1ccc(CCN(C)CCCN2c3ccccc3Oc3ccccc32)cc1OC | 36 |  | 13 |  | 
COc1ccc(CCNCCNc2cccc3ccccc23)cc1 | 87 |  | 116 |  | 
CNCCCN1c2ccccc2CCc2ccccc21 |  |  |  | 20 | 
COc1ccc(CC(=O)N(C)CCCN2c3ccccc3Sc3ccc(Cl)cc32)cc1OC | 41 |  | > 250 |  | 
COc1ccc(CCNCc2cccc3ccccc23)cc1 | 100 |  | 240 |  | 
COc1ccc(CCN2CCCN(C3c4ccccc4CCc4ccccc43)C2)cc1 | 27 | 17 |  |  | 
COc1ccc(CCNCCCNC2c3ccccc3CCc3ccccc32)cc1OC | 43 |  | 39 |  | 
COc1ccc(CCN(C)CCC=C2c3ccccc3CCc3ccccc32)cc1OC | 79 |  | 10 |  | 
COc1ccc(CCNCc2cccc3ccccc23)cc1OC | 86 |  | 96 |  | 
COc1ccc(CN2C(=O)COc3ccccc32)cc1 | 100 |  | > 250 |  | 
COc1ccc(CCN2CCn3c4c(c5ccccc53)CCCC42)cc1 (stereo not given) | 19 |  | > 250 |  | 
COc1ccc(CCN(C)CCCN2c3ccccc3CCc3ccccc32)cc1OC | 73 |  | 31 |  | 
COc1ccc(CCN(C)CCCN2Cc3ccccc3CCc3ccccc32)cc1 | 8 | 2 | 17 |  | 
COc1ccc(CCN(C)CCN2c3ccccc3CCc3ccccc32)cc1 | 49 | 35 | 17 |  | 
COc1ccc(CCN2CCCn3c4c(c5ccccc53)CCCC42)cc1 (stereo not given) | 25 |  | 15 |  | 
COc1ccc(CC(=O)N(C)CCCn2c3ccccc3c3ccccc32)cc1 | 100 |  | > 250 |  | 
COc1cc(CCN(C)CCCn2c3ccccc3c3ccccc32)c(OC)cc1CCN(C)CCCn1c2ccccc2c2ccccc21 | 7 |  | 10 |  | Active
COc1ccc(Cn2c(=O)[nH]c3ccccc3c2=O)cc1 | 57 | 59 | > 250 |  | 
COc1ccc(CCN2[C@H](C)CN(CCCn3c4ccccc4c4ccccc43)C[C@@H]2C)cc1 | 25 | 0 |  |  | 
COc1ccc(CCN(C)CCC=C2c3ccccc3CCc3ccccc32)cc1 | 10 |  | 10 |  | 
COc1ccc(CCN(C)CCCN2c3ccccc3Sc3ccc(Cl)cc32)cc1 | 71 |  |  |  | 

SMILES | Activity (PBMC [1]) [%] | Activity (PBMC [2]) [%] | IC50 [3] [µM] | Activity [4] [%] | inhibition [5]
COc1ccc(CCN(C)CCCN2c3ccccc3Sc3ccccc32)cc1OC | 52 |  | 16 |  | 
COc1ccc(CCN(C)CCCN2c3ccccc3CCc3ccccc32)cc1 | 36 | 30 |  |  | 
COc1ccc(CCNCCNc2cccc3ccccc23)cc1OC | 65 |  | 112 |  | 
COc1ccc(CCN(C)CCCN(c2ccccc2)c2ccccc2)cc1OC | 59 |  |  |  | 
COc1ccc(CCN(C)CCCN2C(=O)COc3ccccc32)cc1 |  |  | 38 |  | 
COc1ccc(CCN(C)CCCN2c3ccccc3Sc3ccc(Cl)cc32)cc1OC | 31 | 18 | 12 |  | 
COc1ccc(CCN(C)CCCN(c2ccccc2)c2ccccc2)cc1 | 35 |  | > 250 |  | 
COc1ccc(CCN2[C@H](C)CN(CCCn3c4ccccc4c4ccccc43)C[C@@H]2C)cc1OC | 35 |  | 141 |  | 
COc1ccc(CCN(Cc2ccccc2)c2ccccn2)cc1 | 85 |  | > 250 |  | 
COc1ccc(Cn2c(=O)c3ccccc3n(Cc3ccc(OC)cc3)c2=O)cc1 | 4 |  | > 250 |  | 
COc1ccc(CCN(C)CCN2c3ccccc3CCc3ccccc32)cc1OC | 30 | 58 |  |  | 
COc1ccc(CCN2CCN(CCn3c4ccccc4c4ccccc43)CC2)cc1 | 14 | 16 |  |  | 
COc1ccc(CN(C)CCCn2c3ccccc3c3ccccc32)cc1 | 17 |  |  |  | 
COc1ccc(CCN(C)C(F)(F)C(F)(F)C(F)(F)C(F)(F)n2c3ccccc3c3ccccc32)cc1 | 80 |  | > 250 |  | 
COc1ccc(CC(=O)N(C)CCN2c3ccccc3CCc3ccccc32)cc1 | 94 | 90 | > 250 |  | 
COc1ccc(CC(=O)N(C)CCCN2c3ccccc3CCc3ccccc32)cc1 | 69 |  | 107 |  | 
COc1ccc(CCN(C)CCN2c3ccccc3Sc3ccccc32)cc1 | 25 | 25 |  |  | 
COc1ccc(CCN(C)CCN2c3ccccc3Sc3ccccc32)cc1OC | 72 |  |  |  | 
COc1ccc(Cn2c3ccccc3c3ccccc32)cc1 | 14 | 30 | 156 |  | 
COc1ccc(CCN(C)CCn2c3ccccc3c3ccccc32)cc1 | 9 | 55 | 6 |  | 
COc1ccc(CCN2[C@H](C)CN(CCCN3c4ccccc4Oc4ccccc43)C[C@@H]2C)cc1 | 10 |  | 43 |  | 
CN(C)CCCN1c2ccccc2Sc2ccc(Cl)cc21 [CHLORPROMAZINE] |  |  | 11 |  | 
COc1ccc(CCN(C)CCCN2c3ccccc3Oc3ccccc32)cc1 | 25 | 43 |  |  | 
COc1ccc(CCN(C)CCCn2c3ccccc3c3ccccc32)cc1OC | 24 | 41 | 14 |  | 
